Measured values from ChEMBL document CHEMBL1140016, “Arylpropanolamines: selective beta3 agonists arising from strategies to mitigate phase I metabolic transformations” (Bioorg Med Chem Lett, 2007).

How the values were obtained:
[1] = species on record: Homo sapiens; assay: Selectivity ratio of Ki for adrenergic beta2 receptor Ki for adrenergic beta-3 receptor
[2] = molecular target: T1, Beta-3 adrenergic receptor (Homo sapiens, UniProt P13945); assay: Intrinsic activity at human cloned adrenergic beta3 receptor expressed in CHO cells assessed as cAMP accumulation relative to isoproterenol; assay type: functional, cell-based
Target sequence in this assay (P13945 whole entry, looked up): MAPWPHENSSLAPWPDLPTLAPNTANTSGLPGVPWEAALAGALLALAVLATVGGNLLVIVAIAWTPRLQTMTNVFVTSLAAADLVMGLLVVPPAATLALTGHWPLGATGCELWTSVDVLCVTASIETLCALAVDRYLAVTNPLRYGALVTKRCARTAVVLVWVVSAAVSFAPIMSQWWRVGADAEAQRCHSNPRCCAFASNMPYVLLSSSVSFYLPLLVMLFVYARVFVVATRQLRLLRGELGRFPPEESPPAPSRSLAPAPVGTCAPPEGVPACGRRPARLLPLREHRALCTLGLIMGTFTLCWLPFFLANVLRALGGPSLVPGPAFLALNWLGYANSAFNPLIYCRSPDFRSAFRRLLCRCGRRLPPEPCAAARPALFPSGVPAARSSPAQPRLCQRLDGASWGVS

[3] = molecular target: T1, Beta-3 adrenergic receptor; assay: Displacement of [125I]iodocyanopindolol from cloned human adrenergic beta-3 receptor expressed in CHO cells; assay type: cell-based
Target sequence in this assay (P13945 whole entry): as the sequence (P13945 whole entry, looked up) above

[4] = molecular target: Beta-1 adrenergic receptor (Homo sapiens, UniProt P08588); assay: Displacement of [125I]iodocyanopindolol from human cloned adrenergic beta-1 receptor expressed in CHO cells; assay type: cell-based
[5] = species on record: Homo sapiens; assay: Selectivity ratio of Ki for human adrenergic beta-1 receptor to Ki for human adrenergic beta-3 receptor
[6] = molecular target: Beta-2 adrenergic receptor (Homo sapiens, UniProt P07550); assay: Displacement of [125I]iodocyanopindolol from human cloned adrenergic beta-2 receptor expressed in CHO cells; assay type: cell-based
[7] = molecular target: Beta-1 adrenergic receptor (Cavia porcellus) (UniProt B0FL73); assay: Intrinsic activity at adrenergic beta-1 receptor in spontaneously beating guinea pig atria assessed as acceleration in contraction relative to isoproterenol
[8] = tested on: African green monkey; assay: Ratio of effect on tachycardia to ED50 for lipolysis in African green monkey; assay type: functional, Chlorocebus sabaeus
Summary of the method: (§1)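 Compounds were given iv to ketamine-sedated African green monkeys across a range of doses. Lipolysis ED50 (mg/kg) came from the rise in serum free fatty acids. Onset doses were the lowest doses giving a statistically significant rise in heart rate (β1) or fall in serum K+ (β2). Each margin is the onset dose divided by the lipolysis ED50.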

[9] = tested on: African green monkey; assay: Ratio of serum potassium concentration to ED50 for lipolysis in African green monkey; assay type: functional, Chlorocebus sabaeus; summary of the method: as §1
[10] = tested on: African green monkey; assay: Effect on lipolysis in iv dosed African green monkey; assay type: functional; details: Chlorocebus sabaeus; summary of the method: as §1
[11] = tested on: African green monkey; assay: Effect on potassium levels in African green monkey serum at 0.1 mg/kg, iv; assay type: functional, Chlorocebus sabaeus; parameters: unit not given beside the values
Summary of the method: (§2)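 Single iv dose given to ketamine-sedated African green monkeys, either 0.1 or 0.5 mg/kg as the line states. Three read-outs were recorded after dosing: change in serum free fatty acids (β3 lipolysis), change in serum K+ (a decrease is β2-mediated) and change in heart rate (β1/β2 tachycardia). Changes were tested for significance at P < 0.05.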

[12] = tested on: African green monkey; assay: Effect on African green monkey assessed as change in free fatty acid level at 0.1 mg/kg, iv; assay type: functional, Chlorocebus sabaeus; summary of the method: as §2
[13] = tested on: African green monkey; assay: Effect on tachycardia in African green monkey assessed as change in heart rate at 0.1 mg/kg, iv; assay type: functional, Chlorocebus sabaeus; summary of the method: as §2
[14] = tested on: African green monkey; assay: Effect on African green monkey serum assessed as potassium concentration at 0.5 mg/kg, iv; assay type: functional, Chlorocebus sabaeus; summary of the method: as §2
[15] = tested on: African green monkey; assay: Effect on free fatty acid level in African green monkey serum at 0.5 mg/kg, iv; assay type: functional, Chlorocebus sabaeus; summary of the method: as §2
[16] = tested on: African green monkey; assay: Effect on tachycardia in African green monkey assessed as change in heart rate at 0.5 mg/kg, iv; assay type: functional, Chlorocebus sabaeus; summary of the method: as §2

Sequence of Beta-2 adrenergic receptor (P07550 whole entry): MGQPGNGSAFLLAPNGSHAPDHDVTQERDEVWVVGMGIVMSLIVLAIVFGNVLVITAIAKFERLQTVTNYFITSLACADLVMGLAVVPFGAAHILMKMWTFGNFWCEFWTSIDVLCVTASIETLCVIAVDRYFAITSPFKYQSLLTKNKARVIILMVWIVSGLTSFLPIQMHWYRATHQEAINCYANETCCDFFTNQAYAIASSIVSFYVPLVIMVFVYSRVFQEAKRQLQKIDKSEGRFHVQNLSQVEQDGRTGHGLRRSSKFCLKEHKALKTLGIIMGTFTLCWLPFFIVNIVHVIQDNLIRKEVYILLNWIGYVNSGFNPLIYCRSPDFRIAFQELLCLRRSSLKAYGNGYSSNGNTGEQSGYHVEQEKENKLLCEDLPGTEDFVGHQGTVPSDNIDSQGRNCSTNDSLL
Sequence of Beta-1 adrenergic receptor (P08588 whole entry): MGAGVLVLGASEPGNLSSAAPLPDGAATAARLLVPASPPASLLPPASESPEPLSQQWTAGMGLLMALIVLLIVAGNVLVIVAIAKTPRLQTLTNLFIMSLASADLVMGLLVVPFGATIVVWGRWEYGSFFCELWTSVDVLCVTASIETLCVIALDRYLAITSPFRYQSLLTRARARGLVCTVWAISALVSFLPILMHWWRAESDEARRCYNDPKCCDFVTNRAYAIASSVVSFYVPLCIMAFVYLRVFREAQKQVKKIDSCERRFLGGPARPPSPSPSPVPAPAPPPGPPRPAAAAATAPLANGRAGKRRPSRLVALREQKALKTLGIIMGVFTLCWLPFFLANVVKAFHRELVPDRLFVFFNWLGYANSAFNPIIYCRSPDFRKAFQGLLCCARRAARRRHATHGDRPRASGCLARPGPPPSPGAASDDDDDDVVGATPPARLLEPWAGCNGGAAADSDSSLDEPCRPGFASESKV
Sequence of Beta-1 adrenergic receptor (Cavia porcellus) (B0FL73 1-467): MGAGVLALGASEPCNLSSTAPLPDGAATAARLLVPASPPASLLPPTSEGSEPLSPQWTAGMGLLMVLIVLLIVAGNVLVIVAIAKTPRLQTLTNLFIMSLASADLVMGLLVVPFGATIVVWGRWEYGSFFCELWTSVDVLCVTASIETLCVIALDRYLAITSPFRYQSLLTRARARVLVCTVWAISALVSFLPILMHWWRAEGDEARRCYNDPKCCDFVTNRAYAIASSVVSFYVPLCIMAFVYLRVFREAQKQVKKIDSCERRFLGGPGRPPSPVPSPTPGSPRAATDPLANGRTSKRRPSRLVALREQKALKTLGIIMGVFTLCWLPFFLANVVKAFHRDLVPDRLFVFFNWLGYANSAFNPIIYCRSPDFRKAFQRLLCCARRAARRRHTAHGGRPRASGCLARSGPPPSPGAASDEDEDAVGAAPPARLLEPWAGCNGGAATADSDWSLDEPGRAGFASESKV

Row | Structure (SMILES) | Ratio Ki [1] | Intrinsic activity [2] | Ki [3] | Ki [4] | Ratio Ki [5] | Ki [6] | Intrinsic activity [7] | Ratio [8] | Ratio [9] | ED50 [10] | Activity [11] | Activity [12] | Activity [13] | Activity [14] | Activity [15] | Activity [16]
1 | COc1cccc([C@H](CCc2ccccc2)NC[C@H](O)Cc2ccc(O)c(NS(C)(=O)=O)c2)c1 | 0.5 | 44% | 390 nM | 570 nM | 1 | 200 nM |  |  |  |  |  |  |  |  |  | 
2 | COc1ccc([C@H](Cc2ccccc2)NC[C@H](O)Cc2ccc(O)c(NS(C)(=O)=O)c2)cc1OC |  | 70% | 150 nM | 47000 nM |  | 820 nM | 48% |  |  |  |  |  |  |  |  | 
3 | CS(=O)(=O)Nc1cc([C@@H](O)CNC(c2ccc(OC(F)F)cc2)c2ccc(OC(F)F)cc2)ccc1O |  |  |  |  |  |  |  | 6 | >60 | 0.08 mg/kg |  |  |  |  |  | 
4 | COc1ccc([C@H](Cc2ccccc2)NC[C@@H](O)Cc2ccc(O)c(NS(C)(=O)=O)c2)cc1OC |  | 62% | 9 nM | 560 nM |  | 24 nM | 75% |  |  |  |  |  |  |  |  | 
5 | COc1ccc([C@H](CCc2ccccc2)NC[C@H](O)Cc2ccc(O)c(NS(C)(=O)=O)c2)cc1 | 9 | 93% | 31 nM | 730 nM | 24 | 280 nM |  |  |  |  |  |  |  |  |  | 
6 | CCOP(=O)(OCC)c1ccc(NC(=O)[C@@](C)(NC[C@H](O)c2ccc(O)c(NS(C)(=O)=O)c2)c2ccc(OC)cc2)cc1 |  |  |  |  |  |  |  | >25 | >25 | 0.1 mg/kg |  |  |  |  |  | 
7 | COc1ccc([C@@H](Cc2ccccc2)NC[C@@H](O)Cc2ccc(O)c(NS(C)(=O)=O)c2)cc1OC |  | 86% | 6 nM | 2600 nM |  | 66 nM | 60% | 3 | >55 | 0.009 mg/kg | -0.08 | 1.06 | 24 |  |  | 
8 | CS(=O)(=O)Nc1cc(C[C@@H](O)CN[C@@H](CCc2ccccc2)c2ccc(OC(F)F)c(OC(F)F)c2)ccc1O | 1 | 86% | 59 nM | 490 nM | 8 | 71 nM |  |  |  |  |  |  |  |  |  | 
9 | COc1ccc([C@H](CCc2cccc(Cl)c2)NC[C@H](O)Cc2ccc(O)c(NS(C)(=O)=O)c2)cc1OC | 1 | 57% | 29 nM | 420 nM | 14 | 26 nM |  |  |  |  |  |  |  |  |  | 
10 | CS(=O)(=O)Nc1cc([C@@H](O)CN[C@H](Cc2ccccc2)c2ccc(OC(F)F)cc2)ccc1O |  | 107% |  |  |  |  |  | 3 | >25 | 0.03 mg/kg | 0.08 | 1.05 | 26 |  |  | 
11 | COc1ccc([C@@H](Cc2ccccc2)NC[C@H](O)Cc2ccc(O)c(NS(C)(=O)=O)c2)cc1OC |  | 43% | 25 nM | > 10000 nM |  | 1500 nM | 0% |  |  |  |  |  |  |  |  | 
12 | COc1ccc([C@@H](Cc2ccccc2)NC[C@H](O)Cc2ccc(O)c(NS(C)(=O)=O)c2)cc1 |  | 30% | 460 nM | > 10000 nM |  | 3100 nM | 0% |  |  |  |  |  |  |  |  | 
13 | COc1ccc(C(NC[C@H](O)c2ccc(O)c(NS(C)(=O)=O)c2F)c2ccc(OC)cc2)cc1 |  | 24% | 1700 nM |  |  |  |  |  |  |  |  |  |  | -0.49 | 0.39 | 4
14 | CS(=O)(=O)Nc1cc(C[C@H](O)CN[C@H](Cc2ccccc2)c2ccc(OC(F)F)c(OC(F)F)c2)ccc1O |  | 60% | 19 nM | 690 nM |  | 102 nM | 0% |  |  |  |  |  |  |  |  | 

Second part, led by results:

Row | Ratio Ki [1] | Intrinsic activity [2] | Ki [3] | Ki [4] | Ratio Ki [5] | Ki [6] | Structure (SMILES) | Intrinsic activity [7] | Ratio [8] | Ratio [9] | ED50 [10] | Activity [11] | Activity [12] | Activity [13] | Activity [14] | Activity [15] | Activity [16]
15 | 43 | 84% | 9 nM | 1000 nM | 111 | 390 nM | COc1ccc([C@H](CCc2ccccc2)NC[C@H](O)Cc2ccc(O)c(NS(C)(=O)=O)c2)cc1OC |  |  |  |  | -0.25 | 0.95 | 29 |  |  | 
16 | 13 | 68% | 6 nM |  | 52 |  | COc1ccc([C@@H](Cc2cccc(Cl)c2)NC[C@@H](O)Cc2ccc(O)c(NS(C)(=O)=O)c2)cc1OC |  |  |  |  | -0.55 | 0.92 | 6 |  |  | 
17 | 8 | 73% | 7 nM | 270 nM | 39 | 57 nM | COc1ccc([C@H](CCc2ccccc2Cl)NC[C@H](O)Cc2ccc(O)c(NS(C)(=O)=O)c2)cc1OC |  |  |  |  |  |  |  |  |  | 
18 |  | 27% | 1100 nM | > 10000 nM |  | 2700 nM | COc1cccc([C@@H](Cc2ccccc2)NC[C@H](O)Cc2ccc(O)c(NS(C)(=O)=O)c2)c1 | 0% |  |  |  |  |  |  |  |  | 
19 |  | 70% | 8 nM | 3200 nM |  | 1070 nM | COc1ccc([C@@H](Cc2ccccc2)NC[C@@H](O)Cc2ccc(O)c(NS(C)(=O)=O)c2)cc1O |  |  |  |  |  |  |  |  |  | 
20 | 10 | 89% | 12 nM | 1050 nM | 88 | 120 nM | COc1ccc([C@H](CCc2ccc(Cl)cc2)NC[C@H](O)Cc2ccc(O)c(NS(C)(=O)=O)c2)cc1OC |  |  |  |  | -0.32 | 0.87 | 32 |  |  | 
